Data on two compounds can be found in ChEMBL document CHEMBL1123247, “Nucleoside conjugates. 7. Synthesis and antitumor activity of 1-beta-D-arabinofuranosylcytosine conjugates of ether lipids” (J Med Chem, 1986).

Experiment [1] concerns L1210. Nature of the experiment: Antitumor activity was determined against the ip implanted L1210 leukemia in mice by range in survival days at 200 mg/kg (treatment of 1qd schedule) dosage; Range is 12->45. The format is functional, Mus musculus. The conditions noted are these: route intraperitoneal. A digest of the protocol:
(§1)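 DBA/2J mice, 23-28 g, in groups of 6, were inoculated ip with 1×10^6 L1210 cells on day 0. Dosing was ip starting 24 h later on the stated daily schedules. Conjugates were given as sonicated solutions and reference prodrugs as suspensions in 0.9% NaCl with 0.5% Tween-80. Mice were observed daily until death or 45 days. Median survival T/C was calculated from survivors per NCI protocols.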

Experiment [2] deals with L1210. Nature of the experiment: Antitumor activity was determined against the ic implanted L1210 lymphoid leukemia in mice by range in survival days at 100 mg/kg (1 qd treatment schedule) dosage; Range is 14-18. The format is functional, Mus musculus.
Experiment [3] deals with L1210. Nature of the experiment: Antitumor activity against the ic implanted L1210 lymphoid leukemia in mice expressed as optimal dose (1 qd treatment schedule) required to produce greatest increase in life span was determined. The format is functional, Mus musculus. In a few lines:
(§2)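 DBA/2J mice, groups of 6 (26-32 g), got 1 × 10^5 L1210 cells ic on day 0. Dosing was ip starting 24 h later, as a sonicated solution or suspension in 0.9% NaCl with 0.5% Tween-80, over a wide dose range. Mice were followed daily until death. Median survival T/C was taken from survivors per NCI protocols, and ILS = (T/C − 1) × 100. Active range means doses giving ILS ≥25%; optimal dose means greatest ILS.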

The subject of experiment [4] is L1210. Nature of the experiment: Antitumor activity against the ip implanted L1210 leukemia in mice expressed as optimal dose (1 qd treatment schedule) required to produce greatest increase in life span was determined. Type of experiment: functional, Mus musculus. In a few lines: (§3)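 DBA/2J mice, groups of 6 (23-28 g), were inoculated ip with 1 × 10^6 L1210 cells on day 0. Dosing was ip from 24 h, in 0.9% NaCl with 0.5% Tween-80 (sonicated solution or suspension). Mice were observed daily until death or day 45. Median survival T/C followed NCI protocols, and ILS = (T/C − 1) × 100. Active range means doses giving ILS ≥25%; optimal dose means greatest ILS.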

The subject of experiment [5] is L1210. The experiment can be described thus: Antitumor activity was determined against the ip implanted L1210 leukemia in mice by change in […] at 200 mg/kg (treatment of 1qd schedule) dosage. The format is functional, Mus musculus. The following applies: route intraperitoneal. In a few lines:
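DBA/2J mice, 6 per group (wt 23-28 g), inoculated ip with 1×10^6 L1210 cells on day 0. Treatment was given ip in 0.9% NaCl with 0.5% Tween-80, starting 24 h later. Weight change was taken on day 8. Mice were observed daily until death or 45 days. Median survival T/C and %ILS = (T/C − 1) × 100 came from survivors per NCI protocols, and 45-day survivors were counted.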

For experiment [6], the system named is L1210. The experiment can be described thus: Antitumor activity was determined against the ic implanted L1210 lymphoid leukemia in mice by […] at 100 mg/kg (1 qd treatment schedule) dosage; 17.5-7.0. The format is functional, Mus musculus. In a few lines: as §2
The subject of experiment [7] is L1210. Nature of the experiment: Antitumor activity was determined against the ic implanted L1210 lymphoid leukemia in mice by change in […] at 100 mg/kg (1 qd treatment schedule) dosage. Type of experiment: functional, Mus musculus. A digest of the protocol: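 DBA/2J mice, 6 per group (wt 26-32 g), inoculated ic with 1×10^5 L1210 cells on day 0. Dosing ip began 24 h after inoculation, with a sonicated solution or suspension in 0.9% NaCl containing 0.5% Tween-80, given over a range of doses. Animals were followed daily until death. Body weight change, median survival T/C, and %ILS = (T/C − 1) × 100 were computed from survivors per NCI protocols.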

The subject of experiment [8] is L1210. The experiment can be described thus: Antitumor activity against ip implanted L1210 leukemia in mice expressed as active dose range (1 qd treatment schedule) required to produce increase in life span by >25% was determined; Range is 100-250. The format is functional, Mus musculus. In a few lines: as §3
In experiment [9] the test system is L1210. Nature of the experiment: Antitumor activity was determined against the ip implanted L1210 leukemia in mice by 45-day survivors in mice at 200 mg/kg (treatment of 1qd schedule) dosage. Type of experiment: functional, Mus musculus. The following applies: route intraperitoneal. A digest of the protocol:
(§4)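 DBA/2J mice in groups of 6 (wt 23-28 g) were inoculated ip with 1×10^6 L1210 cells on day 0. Dosing was ip from 24 h, in 0.9% NaCl with 0.5% Tween-80 (conjugates sonicated), across a range of doses. Mice were observed daily until death or 45 days. Median T/C was computed from survivors per NCI protocols, and ILS = (T/C − 1)×100.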

For experiment [10], the system named is L1210. Nature of the experiment: Antitumor activity was determined against the ic implanted L1210 lymphoid leukemia in mice by percent increase in life span at 100 mg/kg (1 qd treatment schedule) dosage. The format is functional, Mus musculus. A digest of the protocol: as §2
Experiment [11] concerns L1210. Nature of the experiment: Antitumor activity was determined against the ip implanted L1210 leukemia in mice by percent increase in life span at 200 mg/kg (treatment of 1qd schedule) dosage. The format is functional, Mus musculus. The conditions noted are these: route intraperitoneal. A digest of the protocol:
as §4

The test system of experiment [12] is P388. The experiment can be described thus: Antitumor activity was determined against the ip implanted L1210 leukemia in mice by change in […] at 100 mg/kg (treatment of 1qd schedule) dosage. Type of experiment: functional, Mus musculus. The conditions noted are these: route intraperitoneal, in the assay text read “P388 leukemia” for “L1210 leukemia”.

Experiment [13] concerns P388. Nature of the experiment: Antitumor activity against ip implanted P388 leukemia in mice expressed as active dose range (1 qd treatment schedule) required to produce increase in life span by >25% was determined; Range is 50-100. Type of experiment: functional, Mus musculus. In a few lines:
(§5)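 P388 leukemia: 1 × 10^6 cells were given ip on day 0 to DBA/2J mice, groups of 6 (23-33 g). Treatment was ip from 24 h after inoculation, vehicle 0.9% NaCl with 0.5% Tween-80. Mice were observed daily until death or 45 days. Median survival T/C was calculated from survivors per NCI protocols, and ILS = (T/C − 1) × 100. Active range means doses giving ILS ≥25%; optimal dose means greatest ILS.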

Experiment [14] has as its system P388. Nature of the experiment: Antitumor activity against the ip implanted P388 leukemia in mice expressed as optimal dose (1 qd treatment schedule) required to produce greatest increase in life span was determined. Type of experiment: functional, Mus musculus. In a few lines: as §5
Experiment [15] concerns P388 leukemia (mouse). Nature of the experiment: Antitumor activity was determined against the ip implanted P388 leukemia in mice by 45-day survivors in mice at 100 mg/kg (treatment of 1qd schedule) dosage. The following applies: route intraperitoneal.
For experiment [16], the system named is P388. Nature of the experiment: Antitumor activity was determined against the ip implanted P388 leukemia in mice by percent increase in life span at 100 mg/kg (treatment of 1qd schedule) dosage. The following applies: route intraperitoneal.
For experiment [17], the system named is L1210. Nature of the experiment: Antitumor activity was determined against the ip implanted L1210 leukemia in mice by median survival time at 200 mg/kg (treatment of 1qd schedule) dosage; 17.5/7.0. The conditions noted are these: route intraperitoneal.
The test system of experiment [18] is P388. Nature of the experiment: Antitumor activity was determined against the ip implanted P388 leukemia in mice by range in survival days at 100 mg/kg (treatment of 1qd schedule) dosage; Range is 28->45. The conditions noted are these: route intraperitoneal.
For experiment [19], the system named is P388. Nature of the experiment: Antitumor activity was determined against the ip implanted P388 leukemia in mice by percent median survival rate (treated/control) at 100 mg/kg (treatment of 1qd schedule) dosage; >45.0/12.0. The following applies: route intraperitoneal.
The test system of experiment [20] is AMML. Nature of the experiment: Compound was tested for the inhibition of AMML (acute myelomonocytic leukemia). Type of experiment: functional, cell-based. The following applies: Homo sapiens. In a few lines: (§6)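 Human leukemia and solid tumor cells in culture were exposed to compound for 48 h. Viability was scored by trypan blue dye exclusion. IC50 (50% inhibition) was estimated from response curves of three separate experiments.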

Experiment [21] concerns CML/BC. The experiment can be described thus: Compound was tested for the inhibition of CML/BC(chronic myeloid leukemia, blast crisis). The format is functional, cell-based. The following applies: Homo sapiens. In a few lines:
as §6

Experiment [22] concerns Glioblastoma cell line. The experiment can be described thus: Compound was tested for the inhibition of glioblastoma. Type of experiment: functional, cell-based. The following applies: Homo sapiens. In a few lines: as §6
The test system of experiment [23] is HL-60. Nature of the experiment: Compound was tested for the inhibition of human HL60 Leukemia. Type of experiment: functional, cell-based. In a few lines: as §6
Experiment [24] concerns L1210. Nature of the experiment: Antitumor activity was determined against the ip implanted L1210 leukemia in mice by range in survival days at 5 mg/kg (treatment of 1-5qd schedule) dosage; Range is 8-9. The format is functional, Mus musculus. The conditions noted are these: route intraperitoneal. A digest of the protocol: as §1
Experiment [25] deals with L1210. The experiment can be described thus: Antitumor activity against the ip implanted L1210 leukemia in mice expressed as optimal dose (1-5qd treatment schedule) required to produce greatest increase in life span was determined. Type of experiment: functional, Mus musculus. In a few lines:
as §3

In experiment [26] the test system is L1210. Nature of the experiment: Antitumor activity was determined against the ip implanted L1210 leukemia in mice by 45-day survivors in mice at 5 mg/kg (treatment of 1-5qd schedule) dosage. The following applies: route intraperitoneal. The format is functional, Mus musculus. A digest of the protocol: as §4
Experiment [27] deals with L1210. Nature of the experiment: Antitumor activity was determined against the ip implanted L1210 leukemia in mice by percent increase in life span at 5 mg/kg (treatment of 1-5qd schedule) dosage. The following applies: route intraperitoneal. The format is functional, Mus musculus. In a few lines:
as §4

Experiment [28] concerns L1210. The experiment can be described thus: Antitumor activity was determined against the ip implanted L1210 leukemia in mice by percent median survival rate (treated/control) at 5 mg/kg (treatment of 1-5qd schedule) dosage; 9.0/8.0. The conditions noted are these: route intraperitoneal. Type of experiment: functional, Mus musculus. A digest of the protocol: as §1
In experiment [29] the test system is NSCLC. The experiment can be described thus: Compound was tested for the inhibition of non- small cell lung cancer. Type of experiment: functional, cell-based. The conditions noted are these: Homo sapiens. A digest of the protocol:
as §6

Experiment [30] relates to Small cell lung cancer cell line. The experiment can be described thus: Compound was tested for the inhibition of small cell lung cancer. The format is functional, cell-based. The conditions noted are these: Homo sapiens. A digest of the protocol: as §6

Each structure is given as a SMILES string.

Turning to `CCCCCCCCCCCCCCCC(=O)OC[C@H]1O[C@@H](n2ccc(N)nc2=O)[C@@H](O)[C@@H]1O`, the Range in [1] is listed as 12; in experiment [2], 14; in experiment [18], 28. Besides, the results for the Optimal dose in experiment [3], in experiment [4] and in [14] were 100 mg, 200 mg/kg/day and 100 mg, respectively. For the same compound, the Weight change in experiment [5] is 2 g mouse-1; in experiment [7], -2.03 g mouse-1; in [12], 0.3 g mouse-1. For the same compound, the median survival time is 17.5 days in [6], 17.5 days in experiment [17] and over 45 days in experiment [19]. Further, the Active dose range in [8] was determined as 100 mg/kg/day; in experiment [13] it was 50 mg/kg/day. The Survivors was found to be 1 in experiment [9] and 4 in [15]. Also, the ILS in [10] is listed as 150; in experiment [11], 150; in [16] it was over 275.

`CCCCCCCCCCCCCCCCCCOC[C@H](COP(=O)([O-])OCC[N+](C)(C)C)OC` [(R)-EDELFOSINE]: the IC50 worked out at 3.3 µM in experiment [20]; 1.5 µM in experiment [21]; 20 µM in [22]; 2.5 µM in experiment [23]; 21 µM in [29]; 24 µM in experiment [30]. Further, the Range in [24] is 8. The same compound showed an Optimal dose in experiment [25] of 5 mg/kg/day. For the same compound, the Survivors in experiment [26] is 0. Also, the ILS in experiment [27] turned out to be 13. Besides, the T/C in experiment [28] stood at 9%.
